ChEMBL document CHEMBL3627646, “Synthesis and biological activity of amino acid derivatives of avarone and its model compound” (Bioorg Med Chem, 2015)
pIC50: −log10 of the molar value. Converted amounts (≈) assume the structure as drawn.

Key:
[1] = tested on: MRC5; test: Cytotoxicity against human MRC5 cells; format: cell-based
[2] = tested on: Escherichia coli; test: Antibacterial activity against Escherichia coli ATCC 25922 after 24 hrs by microbroth double dilution method; format: functional; conditions: ATCC 25922, 24 h
Summary of the method: (§1)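 Microbroth double dilution in Mueller Hinton broth; compound stock 10 mg/mL in DMSO serially halved across rows. Wells inoculated with 10 μL culture at 10^6 cells/mL, incubated 37 °C for 24 h. Amikacin row as positive control, DMSO row as negative control. MIC taken as lowest concentration inhibiting bacterial growth.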

[3] = tested on: Staphylococcus aureus; test: Antibacterial activity against Staphylococcus aureus ATCC 6538 after 24 hrs by microbroth double dilution method; format: functional; conditions: ATCC 6538, 24 h; summary of the method: as §1
[4] = tested on: Aspergillus brasiliensis; test: Antifungal activity against Aspergillus brasiliensis ATCC 16404 after 24 hrs by microbroth double dilution method; format: functional; conditions: ATCC 16404, 24 h
[5] = tested on: Kocuria rhizophila; test: Antibacterial activity against Kocuria rhizophila ATCC 9341 after 24 hrs by microbroth double dilution method; format: functional; conditions: ATCC 9341, 24 h; summary of the method: as §1
[6] = tested on: A549; test: Cytotoxicity against human A549 cells assessed as cell survival after 72 hrs by MTT assay; format: functional, cell-based; conditions: A549, 72 h
Summary of the method: (§2)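 Cells seeded (HeLa 2000, MDA-MB-453 3000, others 5000 per well), treated 24 h later (K562 after 2 h). Five double-diluted final concentrations, 200–12.5 μM, from 10 mM DMSO stocks, in RPMI-1640 with 10% FBS, pH 7.2, 72 h. MTT 4 h at 37 °C, SDS added, A570 read next day. Survival relative to medium control; IC50 from survival curves; triplicate; cisplatin positive control.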

[7] = tested on: MDA-MB-453; test: Cytotoxicity against human MDA-MB-453 cells assessed as cell survival after 72 hrs by MTT assay; format: functional, cell-based; conditions: MDA-MB-453, 72 h; summary of the method: as §2
[8] = Cytotoxicity against human Fem-X cells assessed as cell survival after 72 hrs by MTT assay; format: functional, cell-based; summary of the method: as §2
[9] = tested on: Saccharomyces cerevisiae; test: Antifungal activity against Saccharomyces cerevisiae ATCC 9763 after 24 hrs by microbroth double dilution method; format: functional; conditions: ATCC 9763, 24 h
[10] = tested on: K562; test: Cytotoxicity against human K562 cells assessed as cell survival after 72 hrs by MTT assay; format: functional, cell-based; conditions: K562, 72 h; summary of the method: as §2
[11] = tested on: Clostridium sporogenes; test: Antibacterial activity against Clostridium sporogenes ATCC 19404 after 24 hrs by microbroth double dilution method; format: functional; conditions: ATCC 19404, 24 h; summary of the method: as §1
[12] = tested on: Artemia salina; test: Cytotoxicity in Brine shrimp assessed as nauplii mortality after 24 hrs; format: organism-based; conditions: in vivo
Summary of the method: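 Artemia salina eggs hatched in aerated tap water with dried yeast at 18–20 °C under illumination for 48 h, and freshly hatched nauplii were used. Compounds in DMSO (0.01–1 mg) were added to 950 µL artificial seawater containing 10–20 nauplii, with 5% final DMSO. After 24 h under illumination at room temperature, dead and surviving nauplii were counted and statistically analysed.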

[13] = tested on: MRC5; test: Cytotoxicity against human MRC5 cells assessed as cell survival after 72 hrs by MTT assay; format: cell-based; conditions: MRC5, 72 h; summary of the method: as §2
[14] = tested on: Pseudomonas aeruginosa; test: Antibacterial activity against Pseudomonas aeruginosa ATCC 9027 after 24 hrs by microbroth double dilution method; format: functional; conditions: ATCC 9027, 24 h; summary of the method: as §1
[15] = tested on: Salmonella enterica; test: Antibacterial activity against Salmonella enterica ATCC 13076 after 24 hrs by microbroth double dilution method; format: functional; conditions: ATCC 13076, 24 h; summary of the method: as §1
[16] = tested on: Candida albicans; test: Antifungal activity against Candida albicans ATCC 10231 after 24 hrs by microbroth double dilution method; format: functional; conditions: ATCC 10231, 24 h
[17] = tested on: Micrococcus luteus; test: Antibacterial activity against Micrococcus luteus ATCC 4698 after 24 hrs by microbroth double dilution method; format: functional; conditions: ATCC 4698, 24 h; summary of the method: as §1
[18] = tested on: Proteus hauseri; test: Antibacterial activity against Proteus hauseri ATCC 13315 after 24 hrs by microbroth double dilution method; format: functional; conditions: ATCC 13315, 24 h; summary of the method: as §1
[19] = tested on: Micrococcus flavus; test: Antibacterial activity against Micrococcus flavus ATCC 10240 after 24 hrs by microbroth double dilution method; format: functional; conditions: ATCC 10240, 24 h; summary of the method: as §1
[20] = tested on: HeLa; test: Cytotoxicity against human HeLa cells assessed as cell survival after 72 hrs by MTT assay; format: functional, cell-based; summary of the method: as §2
[21] = tested on: Bacillus subtilis; test: Antibacterial activity against Bacillus subtilis ATCC 6633 after 24 hrs by microbroth double dilution method; format: functional; conditions: ATCC 6633, 24 h; summary of the method: as §1

| Compound | MIC [2] | MIC [3] | MIC [4] | MIC [5] | pIC50 [6] | pIC50 [7] | pIC50 [8] | MIC [9] | pIC50 [10] | MIC [11] | LC50 [12] | pIC50 [13] | MIC [14] | MIC [15] | MIC [16] | MIC [17] | MIC [18] | MIC [19] | pIC50 [20] | MIC [21] | further results |
| --- | --- | --- | --- | --- | --- | --- | --- | --- | --- | --- | --- | --- | --- | --- | --- | --- | --- | --- | --- | --- | --- |
| CC1=CCC[C@H]2[C@](C)(CC3=CC(=O)C(N[C@@H](CC(C)C)C(=O)O)=CC3=O)[C@@H](C)CC[C@]12C | – | – | – | – | – | – | – | – | – | – | – | – | – | – | – | – | – | – | – | – | pIC50 [1]: < 4.00 |
| CC1=CCC[C@H]2[C@](C)(CC3=CC(=O)C=C(N[C@@H](C)C(=O)O)C3=O)[C@@H](C)CC[C@]12C | 49.1 µM (≈ 19.6 µg/mL) | 49.1 µM (≈ 19.6 µg/mL) | 1560 µM (≈ 624 µg/mL) | 1570 µM (≈ 626 µg/mL) | 4.27 | 4.83 | 4.99 | 195 µM (≈ 77.9 µg/mL) | 4.80 | 195 µM (≈ 77.9 µg/mL) | 129.4 ppm | 3.80 | 195 µM (≈ 78.1 µg/mL) | 195 µM (≈ 78.1 µg/mL) | 6.13 µM (≈ 2.45 µg/mL) | 97.7 µM (≈ 39.1 µg/mL) | 393 µM (≈ 157 µg/mL) | 195 µM (≈ 78.1 µg/mL) | 4.93 | 195 µM (≈ 78.1 µg/mL) | – |
| CC(C)(C)C1=CC(=O)C=C(NCCC(=O)O)C1=O | 1250 µM (≈ 313 µg/mL) | 625 µM (≈ 157 µg/mL) | 2490 µM (≈ 626 µg/mL) | 2490 µM (≈ 625 µg/mL) | 3.77 | 4.03 | 4.55 | 311 µM (≈ 78.1 µg/mL) | 4.17 | 1250 µM (≈ 313 µg/mL) | 833.2 ppm | < 3.70 | 2490 µM (≈ 625 µg/mL) | 2490 µM (≈ 625 µg/mL) | 626 µM (≈ 157 µg/mL) | 1250 µM (≈ 313 µg/mL) | 2490 µM (≈ 625 µg/mL) | 2490 µM (≈ 625 µg/mL) | 4.33 | 2490 µM (≈ 625 µg/mL) | – |
| CC(C)(C)C1=CC(=O)C=C(N[C@@H](Cc2ccccc2)C(=O)O)C1=O | 480 µM (≈ 157 µg/mL) | 480 µM (≈ 157 µg/mL) | 957 µM (≈ 313 µg/mL) | 1910 µM (≈ 626 µg/mL) | 3.78 | 4.17 | 4.17 | 119 µM (≈ 39 µg/mL) | 4.08 | 1910 µM (≈ 626 µg/mL) | 196.8 ppm | < 3.70 | 1910 µM (≈ 626 µg/mL) | 1910 µM (≈ 626 µg/mL) | 480 µM (≈ 157 µg/mL) | 480 µM (≈ 157 µg/mL) | 1910 µM (≈ 626 µg/mL) | 1910 µM (≈ 626 µg/mL) | 4.18 | 1910 µM (≈ 626 µg/mL) | – |
| CC(C)(C)C1=CC(=O)C=CC1=O | 238 µM (≈ 39 µg/mL) | 238 µM (≈ 39 µg/mL) | 122 µM (≈ 20 µg/mL) | 475 µM (≈ 78 µg/mL) | 4.33 | 4.25 | 4.38 | 238 µM (≈ 39 µg/mL) | 4.81 | 475 µM (≈ 78 µg/mL) | 27.4 ppm | < 3.70 | 475 µM (≈ 78 µg/mL) | 475 µM (≈ 78 µg/mL) | 122 µM (≈ 20 µg/mL) | 238 µM (≈ 39 µg/mL) | 475 µM (≈ 78 µg/mL) | 475 µM (≈ 78 µg/mL) | 4.36 | 238 µM (≈ 39 µg/mL) | – |
